Test results: ChEMBL document CHEMBL4627266, “Design and biological evaluation of a novel type of potential multi-targeting antimicrobial sulfanilamide hybrids in combination of pyrimidine and azoles” (Bioorg Med Chem Lett, 2020)
In brackets after ≈: the same amount, converted by molar mass. Activity calls are given as the source filed them. The rule behind the calls is not given here.

Experiments:
Staphylococcus aureus [1] = assay: Antibacterial activity against methicillin-resistant Staphylococcus aureus by two fold serial microbroth dilution method; type: functional
How it was run: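 Two-fold serial microbroth dilution in microdilution plates, run per CLSI, with clinical antibacterial drugs as positive controls. The MRSA strain was a drug-resistant clinical isolate from infected patients. MIC (μg/mL) was read as the lowest concentration giving complete inhibition of visible bacterial growth.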

Staphylococcus aureus [2] = assay: Antibacterial activity against Staphylococcus aureus by two fold serial microbroth dilution method; type: functional
How it was run: (§1)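 Two-fold serial dilution in microdilution plates (micro broth dilution) following CLSI. Panel includes clinical drug-resistant isolates and ATCC reference strains. Clinical drugs were run as positive controls.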

Staphylococcus aureus [3] = assay: Antibacterial activity against Staphylococcus aureus ATCC 25923 by two fold serial microbroth dilution method; type: functional; how it was run: as §1
Enterococcus faecalis [4] = assay: Antibacterial activity against Enterococcus faecalis by two fold serial microbroth dilution method; type: functional; how it was run: as §1
Klebsiella pneumoniae = assay: Antibacterial activity against Klebsiella pneumoniae by two fold serial microbroth dilution method; type: functional; how it was run: as §1
Escherichia coli [5] = assay: Antibacterial activity against Escherichia coli by two fold serial microbroth dilution method; type: functional; how it was run: as §1
Escherichia coli [6] = assay: Antibacterial activity against Escherichia coli ATCC 25922 by two fold serial microbroth dilution method; type: functional; how it was run: as §1
Pseudomonas aeruginosa [7] = assay: Antibacterial activity against Pseudomonas aeruginosa by two fold serial microbroth dilution method; type: functional; how it was run: as §1
Pseudomonas aeruginosa [8] = assay: Antibacterial activity against Pseudomonas aeruginosa ATCC 27853 by two fold serial microbroth dilution method; type: functional; how it was run: as §1
Acinetobacter baumannii = assay: Antibacterial activity against Acinetobacter baumannii by two fold serial microbroth dilution method; type: functional; how it was run: as §1
Candida albicans [9] = assay: Antifungal activity against Candida albicans by two fold serial microbroth dilution method; type: functional
How it was run: (§2)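 Antifungal MIC by two-fold serial dilution following CLSI, with a clinical drug as positive control. Panel includes clinical drug-resistant fungal isolates.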

Candida tropicalis = assay: Antifungal activity against Candida tropicalis by two fold serial microbroth dilution method; type: functional; how it was run: as §2
Aspergillus fumigatus = assay: Antifungal activity against Aspergillus fumigatus by two fold serial microbroth dilution method; type: functional; how it was run: as §2
Staphylococcus aureus [10] = assay: Antibacterial activity against Staphylococcus aureus ATCC 29213 by two fold serial microbroth dilution method; type: functional; how it was run: as §1
Candida albicans [11] = assay: Antifungal activity against Candida albicans ATCC 90023 by two fold serial microbroth dilution method; type: functional; how it was run: as §2
Enterococcus faecalis [12] = assay: Antibacterial activity against Enterococcus faecalis measured after 16 passages by microbroth dilution method; type: functional, organism-based
[13] = Cytotoxicity against human A549 cells assessed as cell viability at 64 ug/ml incubated for 24 hrs by MTT assay relative to control; type: cell-based; details: read-out: Activity
How it was run: (§3)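 A549 lung cancer cells and BEAS-2B normal lung epithelial cells were exposed to the compound at a range of concentrations up to 64 μg/mL for 24 h. Viability was read by colorimetric MTT cell proliferation assay. Doxorubicin at 0.5 µM served as positive control.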

[14] = Cytotoxicity against human BEAS2B cells assessed as cell viability at 64 ug/ml incubated for 24 hrs by MTT assay relative to control; type: cell-based; details: BEAS-2B cells, read-out: Activity; how it was run: as §3
Enterococcus faecalis [15] = assay: Bactericidal activity against Enterococcus faecalis assessed as log10 reduction in CFU at MIC to 6XMIC by time kill kinetics analysis; type: functional
How it was run: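 E. faecalis was exposed to the compound at MIC and 6 × MIC. Viable counts (log CFU/mL) were followed over time.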

Enterococcus faecalis [16] = assay: Induction of cell membrane permeabilization in Enterococcus faecalis at 12XMIC measured after 60 mins by PI staining based fluorescence assay; type: organism-based
How it was run: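 E. faecalis cells were treated with the compound at 12 × MIC in the presence of propidium iodide, which enters only compromised cells and fluoresces on binding dsDNA. Fluorescence at 617 nm was followed over time, to about 120 min.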

DNA [17] = assay: Binding affinity to Enterococcus faecalis DNA assessed as hyperchromic effect by UV-visible spectrophotometric method; type: nucleic-acid assay
DNA [18] = assay: Binding affinity to Enterococcus faecalis DNA assessed as decrease in maximum absorption of DNA-NR complex at 530 nm by neutral red dye based absorption spectral assay; type: nucleic-acid assay
Albumin = Albumin (Homo sapiens, UniProt P02768); assay: Binding affinity to HSA by UV-visible spectrophotometric method; type: ADME; details: isolated protein
DNA [19] = assay: Binding affinity to Enterococcus faecalis DNA assessed as blue shift by UV-visible spectrophotometric method; type: nucleic-acid assay
DNA [20] = assay: Binding affinity to Enterococcus faecalis DNA assessed as increase in absorption peak at 460 nm by neutral red dye based absorption spectral assay; type: nucleic-acid assay

Sequence of Albumin (P02768 whole entry): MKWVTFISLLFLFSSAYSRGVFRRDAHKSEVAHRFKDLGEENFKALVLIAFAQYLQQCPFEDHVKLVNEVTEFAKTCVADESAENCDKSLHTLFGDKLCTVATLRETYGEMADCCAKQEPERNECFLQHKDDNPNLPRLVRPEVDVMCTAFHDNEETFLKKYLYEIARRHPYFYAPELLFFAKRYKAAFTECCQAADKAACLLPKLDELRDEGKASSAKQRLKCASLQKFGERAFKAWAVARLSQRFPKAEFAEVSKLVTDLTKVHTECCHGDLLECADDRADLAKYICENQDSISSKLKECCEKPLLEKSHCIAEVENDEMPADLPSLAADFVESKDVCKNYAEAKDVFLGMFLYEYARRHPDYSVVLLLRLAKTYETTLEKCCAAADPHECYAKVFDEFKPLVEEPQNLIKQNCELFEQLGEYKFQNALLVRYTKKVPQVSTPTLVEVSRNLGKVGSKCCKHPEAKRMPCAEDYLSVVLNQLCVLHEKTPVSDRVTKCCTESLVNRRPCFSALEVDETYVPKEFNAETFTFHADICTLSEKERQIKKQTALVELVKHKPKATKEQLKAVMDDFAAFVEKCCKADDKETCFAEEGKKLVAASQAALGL

SMILES | MIC (Staphylococcus aureus [1]) [µg/mL] | MIC (Staphylococcus aureus [2]) [µg/mL] | MIC (Staphylococcus aureus [3]) [µg/mL] | MIC (Enterococcus faecalis [4]) [µg/mL] | MIC (Klebsiella pneumoniae) [µg/mL] | MIC (Escherichia coli [5]) [µg/mL] | MIC (Escherichia coli [6]) [µg/mL] | MIC (Pseudomonas aeruginosa [7]) [µg/mL] | MIC (Pseudomonas aeruginosa [8]) [µg/mL] | MIC (Acinetobacter baumannii) [µg/mL] | MIC (Candida albicans [9]) [µg/mL] | MIC (Staphylococcus aureus [10]) [µg/mL] | also measured
Cc1ccc2c(ccn2-c2ccnc(NS(=O)(=O)c3ccc(N)cc3)n2)c1 | 4 (≈ 10.5 µM) | 16 (≈ 42.2 µM) | 4 (≈ 10.5 µM) | 8 (≈ 21.1 µM) | 8 (≈ 21.1 µM) | 8 (≈ 21.1 µM) | 32 (≈ 84.3 µM) | 4 (≈ 10.5 µM) | 4 (≈ 10.5 µM) | 64 (≈ 169 µM) | 2 to 8 (≈ 5.27 to 21.1 µM) | 16 (≈ 42.2 µM) | MIC (Candida tropicalis): 2 to 8 µg/mL (≈ 5.27 to 21.1 µM); MIC (Aspergillus fumigatus): 2 to 8 µg/mL (≈ 5.27 to 21.1 µM)
CC(C)c1nccn1-c1ccnc(NS(=O)(=O)c2ccc(N)cc2)n1 | 32 (≈ 89.3 µM) | 256 (≈ 714 µM) | 256 (≈ 714 µM) | 128 (≈ 357 µM) | 256 (≈ 714 µM) | 64 (≈ 179 µM) | 128 (≈ 357 µM) | 128 (≈ 357 µM) | 32 (≈ 89.3 µM) | 64 (≈ 179 µM) | – | 32 (≈ 89.3 µM) | –
CCc1nccn1-c1ccnc(NS(=O)(=O)c2ccc(N)cc2)n1 | 128 (≈ 372 µM) | 128 (≈ 372 µM) | 128 (≈ 372 µM) | 64 (≈ 186 µM) | 64 (≈ 186 µM) | 128 (≈ 372 µM) | 512 (≈ 1490 µM) | 128 (≈ 372 µM) | 128 (≈ 372 µM) | 64 (≈ 186 µM) | – | 64 (≈ 186 µM) | –
CCCc1nccn1-c1ccnc(NS(=O)(=O)c2ccc(N)cc2)n1 | 16 (≈ 44.6 µM) | 8 (≈ 22.3 µM) | 64 (≈ 179 µM) | 64 (≈ 179 µM) | 64 (≈ 179 µM) | 16 (≈ 44.6 µM) | 128 (≈ 357 µM) | 128 (≈ 357 µM) | 128 (≈ 357 µM) | 32 (≈ 89.3 µM) | – | 8 (≈ 22.3 µM) | MIC (Candida albicans [11]): 4 µg/mL (≈ 11.2 µM)
Nc1ccc(S(=O)(=O)Nc2nccc(-n3cncn3)n2)cc1 | 128 (≈ 403 µM) | 512 (≈ 1610 µM) | 256 (≈ 807 µM) | 256 (≈ 807 µM) | 32 (≈ 101 µM) | 128 (≈ 403 µM) | 256 (≈ 807 µM) | 4 (≈ 12.6 µM) | 32 (≈ 101 µM) | 128 (≈ 403 µM) | 8 (≈ 25.2 µM) | 64 (≈ 202 µM) | –
Nc1ccc(S(=O)(=O)Nc2nccc(-n3ccnc3)n2)cc1 | 32 (≈ 101 µM) | 128 (≈ 405 µM) | 256 (≈ 809 µM) | 128 (≈ 405 µM) | 256 (≈ 809 µM) | 256 (≈ 809 µM) | 256 (≈ 809 µM) | 128 (≈ 405 µM) | 256 (≈ 809 µM) | 64 (≈ 202 µM) | – | 128 (≈ 405 µM) | –
CCn1cc(C(=O)O)c(=O)c2cc(F)c(N3CCNCC3)cc21 [NORFLOXACIN] | 8 (≈ 25.1 µM) | 0.5 (≈ 1.57 µM) | 1 (≈ 3.13 µM) | 4 (≈ 12.5 µM) | 4 (≈ 12.5 µM) | 16 (≈ 50.1 µM) | 8 (≈ 25.1 µM) | 2 (≈ 6.26 µM) | 0.5 (≈ 1.57 µM) | 8 (≈ 25.1 µM) | – | 2 (≈ 6.26 µM) | Activity (Enterococcus faecalis [12]): inactive
Nc1ccc(S(=O)(=O)Nc2nccc(-n3ccc4ccccc43)n2)cc1 | 2 (≈ 5.47 µM) | 32 (≈ 87.6 µM) | 4 (≈ 10.9 µM) | 1 (≈ 2.74 µM) | 32 (≈ 87.6 µM) | 32 (≈ 87.6 µM) | 32 (≈ 87.6 µM) | 8 (≈ 21.9 µM) | 1 (≈ 2.74 µM) | – | 2 to 8 (≈ 5.47 to 21.9 µM) | 8 (≈ 21.9 µM) | MIC (Candida tropicalis): 2 to 8 µg/mL (≈ 5.47 to 21.9 µM); MIC (Aspergillus fumigatus): 2 to 8 µg/mL (≈ 5.47 to 21.9 µM); viability at 24 h, 64 ug/ml [13]: 70%; viability at 24 h, 64 ug/ml [14]: 70%; Activity (Enterococcus faecalis [12]): Active; Activity (Enterococcus faecalis [15]): >3 log10CFU/ml; Activity (Enterococcus faecalis [16]): Active; Activity (DNA [17]): Active; Activity (DNA [18]): Active; Activity (Albumin): Active; Activity (DNA [19]): Active; Activity (DNA [20]): Active
Nc1ccc(S(=O)(=O)Nc2nccc(-n3ccc4cc([N+](=O)[O-])ccc43)n2)cc1 | 16 (≈ 39 µM) | 32 (≈ 78 µM) | 4 (≈ 9.75 µM) | 8 (≈ 19.5 µM) | 32 (≈ 78 µM) | 8 (≈ 19.5 µM) | 128 (≈ 312 µM) | 16 (≈ 39 µM) | 8 (≈ 19.5 µM) | 128 (≈ 312 µM) | 2 to 8 (≈ 4.87 to 19.5 µM) | 64 (≈ 156 µM) | MIC (Candida tropicalis): 2 to 8 µg/mL (≈ 4.87 to 19.5 µM); MIC (Aspergillus fumigatus): 2 to 8 µg/mL (≈ 4.87 to 19.5 µM)
Cc1nccn1-c1ccnc(NS(=O)(=O)c2ccc(N)cc2)n1 | 128 (≈ 387 µM) | 256 (≈ 775 µM) | 256 (≈ 775 µM) | 128 (≈ 387 µM) | 512 (≈ 1550 µM) | 128 (≈ 387 µM) | 256 (≈ 775 µM) | 128 (≈ 387 µM) | 256 (≈ 775 µM) | 256 (≈ 775 µM) | – | 256 (≈ 775 µM) | –
Cc1cc2ncn(-c3ccnc(NS(=O)(=O)c4ccc(N)cc4)n3)c2cc1C | 64 (≈ 162 µM) | 256 (≈ 649 µM) | 256 (≈ 649 µM) | 256 (≈ 649 µM) | 256 (≈ 649 µM) | 256 (≈ 649 µM) | 512 (≈ 1300 µM) | 256 (≈ 649 µM) | 128 (≈ 324 µM) | 128 (≈ 324 µM) | – | 128 (≈ 324 µM) | –
Cc1ncc([N+](=O)[O-])n1-c1ccnc(NS(=O)(=O)c2ccc(N)cc2)n1 | 64 (≈ 170 µM) | 128 (≈ 341 µM) | 128 (≈ 341 µM) | 128 (≈ 341 µM) | 64 (≈ 170 µM) | 128 (≈ 341 µM) | 256 (≈ 682 µM) | 256 (≈ 682 µM) | 128 (≈ 341 µM) | 64 (≈ 170 µM) | – | 128 (≈ 341 µM) | –
Nc1ccc(S(=O)(=O)Nc2nccc(-n3ccc4cc(Br)ccc43)n2)cc1 | 4 (≈ 9 µM) | 64 (≈ 144 µM) | 2 (≈ 4.5 µM) | 4 (≈ 9 µM) | 32 (≈ 72 µM) | 4 (≈ 9 µM) | 2 (≈ 4.5 µM) | 4 (≈ 9 µM) | 4 (≈ 9 µM) | 128 (≈ 288 µM) | 2 to 8 (≈ 4.5 to 18 µM) | 16 (≈ 36 µM) | MIC (Candida tropicalis): 2 to 8 µg/mL (≈ 4.5 to 18 µM); MIC (Aspergillus fumigatus): 2 to 8 µg/mL (≈ 4.5 to 18 µM)
Nc1ccc(S(=O)(=O)Nc2nccc(-n3cnc4ccccc43)n2)cc1 | 8 (≈ 21.8 µM) | 256 (≈ 699 µM) | 512 (≈ 1400 µM) | 256 (≈ 699 µM) | 256 (≈ 699 µM) | 128 (≈ 349 µM) | 256 (≈ 699 µM) | 512 (≈ 1400 µM) | 256 (≈ 699 µM) | 512 (≈ 1400 µM) | – | 256 (≈ 699 µM) | –
